# SENP1 inh: inhibitors of human SENP1 SUMO protease catalytic domain | Q9P0U3 | recombinant SENP1 catalytic domain, CyPet-SUMO1-YPet FRET cleavage | inhibition, % at 10 µM | 0.21% of 360,000 active | AID 624204;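 active = inhibition at least 30% at 10 µM, raw YFP signal under a set limit, fluorescence ratio 0.5 to 1.5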;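 also: 0% = enzyme with DMSO and 100% = no enzyme wells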
#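 Test system: human SENP1 catalytic domain; medium: Tris pH 8 buffer plus EDTA, NaCl, BME, BSA, NP40, catalase; incubation: 50 min reaction at room temperature; technique: FRET, CFP and YFP emission; controls: no-enzyme low control and enzyme-plus-DMSO high control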
# SENP8 block-1: SENP8 (human) protease inhibition; Q96LD8; recombinant SENP8, Nedd8 substrate fluorescence; inhibition, % at 20 µM; 0.64% of 360,000 active; AID 602440; in the data active = inhibition mostly above about 40%, no sharp cut-off; inactive = mostly below about 27%
# Target sequence (Q96LD8 whole entry, looked up): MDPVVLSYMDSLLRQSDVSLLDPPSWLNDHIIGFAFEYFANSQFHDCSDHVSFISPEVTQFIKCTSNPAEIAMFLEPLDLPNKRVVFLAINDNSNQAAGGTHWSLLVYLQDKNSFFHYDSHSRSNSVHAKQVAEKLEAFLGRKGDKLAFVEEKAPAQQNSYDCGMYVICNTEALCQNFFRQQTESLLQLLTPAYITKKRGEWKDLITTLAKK
# SENP6 inh: blocks the human protease SENP6. Q9GZR1. Recombinant SENP6 catalytic domain, aminoluciferin luminescence. inhibition, % at 10 µM. 1.8% of 330,000 active;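 active = inhibition above about 50% at the single tested dose, limit read from the data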;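 also: plate controls were DMSO wells with enzyme for no effect and DMSO wells lacking enzyme for full effect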
# SENP8 block-2: SENP8 protease inhibition | Q96LD8 | purified SENP8, Z-RLRGG-aminoluciferin cleavage, luminescence | inhibition, % at 10 µM | 1.2% of 330,000 active | AID 2540; in the data active = inhibition above about 50%
# SENP7 block: SENP7 protease inhibition; recombinant SENP7, Z-RLRGG-aminoluciferin luminescence, 40 min; inhibition, % at 5 µM; 1.5% of 330,000 active; AID 434973;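 active = inhibition above about 50% at the single test dose, limit read from the data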;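 also: plate controls were DMSO with enzyme for no effect and no enzyme buffer wells for full effect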
# Target sequence (Q9BQF6 706-1050 limits assumed): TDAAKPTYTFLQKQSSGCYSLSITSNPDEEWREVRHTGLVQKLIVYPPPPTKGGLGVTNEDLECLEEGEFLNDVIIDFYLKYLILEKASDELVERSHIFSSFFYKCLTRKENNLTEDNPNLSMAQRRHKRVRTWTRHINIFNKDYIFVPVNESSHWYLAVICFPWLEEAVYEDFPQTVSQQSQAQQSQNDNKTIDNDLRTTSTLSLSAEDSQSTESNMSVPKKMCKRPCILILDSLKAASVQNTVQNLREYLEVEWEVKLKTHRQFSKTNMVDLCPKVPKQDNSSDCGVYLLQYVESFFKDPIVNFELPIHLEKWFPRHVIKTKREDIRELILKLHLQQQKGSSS
# SENP8 confirm: confirmation of human SENP8 protease inhibitors; shares compounds with SENP7 block; Recombinant SENP8, Z-RLRGG-aminoluciferin luminescence, 60 min; inhibition, % at 12.5 µM; AID 488912; 40% of 6,200 active;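 active = mean inhibition across replicates above about 50%, limit read from the data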
# SENP6 conf: confirmation of human SENP6 protease inhibitors; 58% of 6,200 active; shares compounds with SENP7 block; recombinant SENP6, Z-RLRGG-aminoluciferin luminescence; AID 488915; inhibition, % at 12.5 µM
# SENP7 confirm: confirmation of human SENP7 protease inhibitors; shares compounds with SENP7 block; recombinant SENP7, Z-RLRGG-aminoluciferin luminescence, 40 min; inhibition, % at 12.5 µM; 69% of 6,200 active
# Casp3 select: caspase-3 inhibition (SENP selectivity assay) | shares compounds with SENP7 block | 60% of 6,200 active | AID 488918 | purified caspase-3, Z-DEVD-aminoluciferin luminescence, 60 min | inhibition, % at 12.5 µM;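 active = mean inhibition above about 50%, limit read from the data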;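 also: plate controls were enzyme with DMSO for no effect and wells without caspase-3 for full effect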
# SENP luc ctr: interferes with luciferase luminescence in SENP counter-screen; 39% of 6,200 active; shares compounds with SENP7 block; Pre-incubated SENP8/Z-RLRGG-aminoluciferin, luciferase luminescence interference; inhibition, % at 12.5 µM; AID 488919;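 active = mean inhibition above about 50% when retested at one dose, limit read from the data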;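 also: plate controls were DMSO wells with completed reaction for no effect and substrate without enzyme for full effect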
# Numbers without * were called inactive; i = inactive; . = no result shown. The list is not random: actives were taken first. Their share in the collection is about 2.5%.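 The calls were made as follows, unless noted: active = mean inhibition above about 50% in the one-dose retest (limit read from the data); inactive = the rest.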
SMILES,SENP1 inh,SENP8 block-1,SENP6 inh,SENP8 block-2,SENP7 block,SENP8 confirm,SENP6 conf,SENP7 confirm,Casp3 select,SENP luc ctr
COc1ccc(CC(=O)NCc2ccccc2)cc1,1,7,-2,3,10,.,.,.,.,.
CCCCOC(=O)c1ccc(OC(=O)c2cccnc2)cc1,2,20,-17,-16,9,.,.,.,.,.
O=c1ccnc(S/C=C/c2ccccc2)[nH]1,-1,9,83*,71*,-2,78*,73*,89*,87*,76*
Cc1ccc(-c2nc(N3CCN(C)CC3)c3ccccc3n2)cc1,-1,-3,-4,-5,4,.,.,.,.,.
COC(=O)C[C@@H]1CC[C@H](NC(=O)CC2CC2)[C@@H](CO)O1,1,19,.,.,.,.,.,.,.,.
CCCNC(=O)CCn1c(=S)oc2ccccc21,1,8,58*,-7,-1,0,-2,7,6,0
COC(=O)[C@@]12C[C@@H](CC(=O)N3CCN(C(=O)C4CC4)CC3)C(=O)N(Cc3cccc4ccccc34)C1=CCC(C)(C)C2,4,22,.,.,.,.,.,.,.,.
O=C(CC1(CC(=O)N2CCOCC2)CCCC1)Nc1ccc(F)cc1,1,1,-6,-11,-2,.,.,.,.,.
COc1ccc(NC(=S)NC(NC(=O)c2cccc3ccccc23)C(Cl)(Cl)Cl)c([N+](=O)[O-])c1 (stereo not given),1,16,-22,-2,5,.,.,.,.,.
O=C(Nc1ccccc1C(=O)O)c1ccccc1,2,-3,30,21,-1,.,.,.,.,.
Cc1nc(SCC(=O)Nc2ccccc2Cl)oc1C,2,7,-12,2,3,.,.,.,.,.
Cc1ccc(C(C[N+](=O)[O-])c2c(C)[nH]n(-c3ccccc3)c2=O)cc1 (stereo not given),-5,61*,54*,26,39,25,50,24,3,6
Cc1ccccc1-c1nc(-c2cccnc2)no1,2,7,60*,36,53*,25,60*,84*,67*,31
O=C(Nc1ccc(C#Cc2ccccc2)cc1)C1CC1,1,8,47,26,68*,9,40,64*,26,5
COc1ccc2oc(-c3ccco3)cc(=O)c2c1,5,-462,81*,61*,80*,10,26,49,55*,9
N#Cc1ccccc1S(=O)(=O)NC(=O)[C@H]1O[C@@H](n2cnc3c(N)ncnc32)[C@H](O)[C@@H]1O,0,26,.,.,.,.,.,.,.,.
COc1ccc(-c2cc(=O)c3cc(O)ccc3o2)cc1,4,3,69*,53*,78*,-21,47,87*,73*,47
O=C(Nc1ccc2c(c1)OCCO2)C(=O)c1c[nH]c2ccccc12,3,13,87*,82*,99*,79*,78*,101*,86*,92*
CCOC(=O)C1CCN(Cc2ccc(OC)c(OCc3ccccc3)c2)CC1,0,31,-26,-6,-99,.,.,.,.,.
c1ccc2nc3c(nc2c1)[nH]c1ccccc13,-58,-214,29,60*,75*,22,71*,92*,76*,15
CC(=O)Nc1ccc(-c2cc(NC(C)=O)n(-c3ccccc3)n2)cc1,3,-27,-12,-2,-11,.,.,.,.,.
COc1cccc2oc3cc(C#Cc4ccccn4)ccc3c(=O)c12,.,.,23,-16,6,.,.,.,.,.
Cc1ccc(Cn2ccc(-c3cnc(-c4ccccc4)s3)n2)cc1,1,-416,51*,6,33,18,36,42,18,21
CCn1ccc(C(=O)Nc2ccc3c(c2)CCC3)n1,-1,10,43,25,59*,44,45,81*,65*,57*
COC(=O)c1cccc(NC(=O)c2cccc(OC)c2)c1,0,38,85*,65*,84*,69*,71*,94*,85*,78*
SMILES,SENP1 inh,SENP8 block-1,SENP6 inh,SENP8 block-2,SENP7 block,SENP8 confirm,SENP6 conf,SENP7 confirm,Casp3 select,SENP luc ctr
Cc1cccc(CCNS(=O)(=O)c2ccc3c(c2)NC(=O)C(C)S3)c1 (stereo not given),1,-5,5,-5,9,.,.,.,.,.
Cc1oc2ccc(OCc3ccccc3F)cc2c1C(=O)O,0,13,77*,53*,24,61*,57*,83*,74*,69*
Cc1cc2ncn(S(=O)(=O)c3ccc(S(=O)(=O)N4CCCCCC4)cc3)c2cc1C,1,5,0,-8,68*,-5,-1,4,3,-3
COc1ccc2c(c1)CC/C(=C\Nc1ccc3c(c1)OCO3)C2=O,-23,-104,61*,61*,54*,3,60*,49,10,14
Cc1cc(/C=C2\SC(=S)N(C)C2=O)c(C)n1-c1cccc(O)c1,-31,16,90*,80*,60*,5,26,27,8,13
Cc1csc(NC(=O)c2cc(C)oc2C)n1,-8,2,69*,46,59*,64*,63*,89*,84*,65*
O=c1[nH]c(SCc2ccc(Cl)cc2)nc2ccsc12,.,.,78*,63*,34,12,67*,88*,50,7
Cc1cccc(C(=O)Nc2scc(CC(C)C)c2C(=O)O)c1,3,-20,26,19,9,.,.,.,.,.
Cc1ccc(/C=C2\OC(=O)c3ccccc32)cc1,-22,-190,68*,56*,86*,0,15,25,30,11
O=C(/C=C/c1cccc(Cl)c1)Nc1ccncc1,2,8,-2,-10,-4,.,.,.,.,.
NC(=O)c1ccccc1N/C=C/C(=O)c1ccc(Cl)cc1,-56,i,84*,64*,93*,48,78*,76*,90*,29
N#CC1=C(N)Oc2c(ccc3ccccc23)C1c1ccsc1 (stereo not given),-33,-115,62*,9,16,-21,-18,-7,-8,-1
CCN(CC)c1ccc(/C=N/N2C(=O)c3ccccc3C2=O)c(O)c1,-29,-1,1,-16,-2,.,.,.,.,.
N/C(=N\OC(=O)c1ccco1)c1ccccc1,-1,6,88*,82*,81*,74*,75*,95*,90*,76*
COc1ccccc1C(=O)Nc1ccc(S(=O)(=O)N2CCCCC2)cc1,2,3,-22,-8,-2,.,.,.,.,.
CCN(C(=O)CN1C(=O)NC2(CCc3ccccc32)C1=O)C1CCCCC1 (stereo not given),1,7,-9,10,-6,.,.,.,.,.
Clc1cc(Cl)c(OCc2nc(-c3ccccn3)no2)cc1Cl,1,6,61*,81*,81*,15,50,96*,52*,8
